UHRF1 MBD2 ctr: UHRF1 methylated DNA binding inhibitors, primary screen, counter-screen for MBD2 inhibitor project, biochemical, TR-FRET, human UHRF1, single concentration. UHRF1 binding to methylated oligo. inhibition, % at 4.4 µM. hit rate 0.75% among 370,000. AID 687016, 2013; in the data active means inhibition above about 21%;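 further: UHRF1 SRA domain binding a hemimethylated CpG hairpin DNA probe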
TDP2 inh: human TDP2 enzyme inhibitors, primary screen, biochemical, epi absorbance, recombinant enzyme; Tyrosyl-DNA phosphodiesterase 2 (Homo sapiens), O95551; inhibition, % at 12.8 µM; hit rate 0.34% among 370,000; T5PNP hydrolysis, p-nitrophenol absorbance 415 nm; AID 720702, 2013;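 active means inhibition above the mean of all tested compounds plus 3 SD, set per campaign, cut at about 25% in these data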
Target sequence (O95551 whole entry, looked up): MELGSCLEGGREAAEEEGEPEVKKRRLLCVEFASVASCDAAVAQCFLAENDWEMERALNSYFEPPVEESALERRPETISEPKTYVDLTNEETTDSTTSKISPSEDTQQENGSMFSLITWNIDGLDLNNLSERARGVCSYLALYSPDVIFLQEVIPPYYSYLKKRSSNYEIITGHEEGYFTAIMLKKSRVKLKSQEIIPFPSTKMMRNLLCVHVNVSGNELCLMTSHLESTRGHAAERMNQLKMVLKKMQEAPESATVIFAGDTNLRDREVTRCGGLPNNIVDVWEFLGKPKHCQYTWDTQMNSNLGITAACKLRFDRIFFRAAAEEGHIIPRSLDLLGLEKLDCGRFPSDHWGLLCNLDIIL
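System – recombinant human TDP2 · Amount – 120 nM TDP2 per well · Buffer or medium – Mg2+-containing Tris-HCl buffer, pH 7.5 · Reagent – T5PNP substrate, 5 mM · Dosing – 12.8 µM single point, 1% DMSO · Incubation – 2 h at 37 °C · Measured by – epi absorbance · Read-out basis – percent inhibition · Benchmarks – high control without enzyme, low control DMSO plus TDP2 · Repeats – singlicate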
LEDGF integ inh: blockers of LEDGF/p75-dependent integrase strand transfer – biochemical, TR-FRET, high throughput, primary screen. HIV-1 integrase (with human LEDGF/p75). TR-FRET IN-LEDGF/p75 DNA integration, Eu/Cy5. inhibition, % at 3.7 µM. hit rate 0.64% among 370,000. AID 743269, 2014;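 active means inhibition above the screen-wide mean plus 3 SD, cut at about 13% in these data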;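 further: signal is the Cy5 over europium emission ratio at 671 and 618 nm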
MBD2 DNA inh: inhibitors of MBD2 binding to methylated DNA, primary screen, biochemical, TR-FRET, DNA-binding domain, human; hit rate 0.31% among 370,000; MBD2 binding to methylated oligonucleotide; Methyl-CpG-binding domain protein 2 (Homo sapiens), Q9UBB5; inhibition, % at 4.4 µM; in the data active means inhibition above about 13%
A number is an active result; 0 = inactive. Rows were chosen to be rich in hits. Some 1.6% of all compounds tested hit in one or more screens of this group.

SMILES	UHRF1 MBD2 ctr	TDP2 inh	LEDGF integ inh	MBD2 DNA inh
CC(C)C[C@H]1COc2cc(Br)ccc2S(=O)(=O)N1Cc1ccc(F)cc1F	0	0	0	0
COc1ccc2c(CN3CCCCC3)cc(=O)oc2c1	20.8	0	0	0
Cc1ccccc1C(=O)N=c1ccn(-c2nc3ccccc3nc2NS(=O)(=O)c2ccc(F)cc2)cc1	20.9	0	0	0
COC(=O)c1ccc2nc(-c3ccc(OC)c(OC)c3)c(Cc3ccc(OC)cc3C)n2c1	21.2	0	0	0
Cc1ccc(C(=O)Nc2cccnc2Cl)cc1Cl	0	0	0	0
O=C(Cn1cc(COc2ccc(C(=O)c3ccccc3)cc2)nn1)c1ccc(O)cc1	22.4	0	0	0
CCCCNc1ccc(C(F)(F)F)cc1S(=O)(=O)NCCc1ccc(F)cc1	22.5	0	0	0
CCC(c1nnnn1-c1ccc2c(c1)OCCO2)N1CCN(c2ccc(C(F)(F)F)cc2[N+](=O)[O-])CC1 (stereo not given)	0	0	0	0
COC(=O)c1ccc2nc(-c3cccc(Cl)c3)c(Cc3ccsc3)n2c1	22.4	0	0	0
COc1ccc(OCC(O)CN2CC(C)OC(C)C2)cc1 (stereo not given)	0	0	0	0
CCSCC1COC(c2cccn2Cc2ccc(C)cc2)=N1 (stereo not given)	0	0	0	0
COC(=O)CSc1nc(SC)nc2c1sc1nc(-c3ccco3)c3c(c12)CC(C)(C)OC3	23.9	0	0	0
COc1ccccc1NC(=O)/C=C\c1ccco1	0	0	0	0
CCOC(=O)N1CCC(NC(=O)c2cc(C(=O)NCc3ccc(F)cc3)ccc2CO)CC1	22.6	0	0	0
Cc1cc(C)c(CSc2nnnn2-c2ccc(C(=O)O)cc2)c(C)c1	0	0	0	0
CCC(=O)c1ccc(OCc2ccccc2)c(OC)c1	0	0	0	0
COC(=O)[C@]12CCCCC=C1N(CCc1ccc(OC)c(OC)c1)C(=O)[C@H](CC(=O)NCc1ccc(OC)c(OC)c1)C2	0	0	0	0
CCn1c(SC(C)C(=O)O)nc2sc3c(c2c1=O)CCC3 (stereo not given)	27.9	0	0	0
COc1ccc(C(=O)Nc2ccccc2N2CCCC2)cc1	0	0	0	0
Cn1c(SCC(=O)Nc2sccc2C#N)nnc1C1CC1	26.8	0	0	0
COc1ccc2c(-c3ccccc3)cc(SCC(=O)NC3CCS(=O)(=O)C3)nc2c1 (stereo not given)	0	0	0	0
COc1ccc(N2CCN(CCNC(=O)Nc3ccc(Cl)cc3)CC2)cc1	0	0	0	0
O=C(Nc1cccc(S(=O)(=O)NC2=NCCC2)c1)c1cc(-c2ccco2)nc2ccccc12	30.4	0	16.9	24.5
COC(=O)[C@H]1C[C@@]2(O)CN(S(=O)(=O)c3ccc(C)cc3)C[C@@]2(OC(=O)NC2CCCC2)C[C@H]1C(=O)OC	24	0	0	0
CC(=O)CCS(=O)(=O)c1ccc(NC(C)=O)cc1	0	0	0	0
SMILES	UHRF1 MBD2 ctr	TDP2 inh	LEDGF integ inh	MBD2 DNA inh
CCc1ccccc1NC(=S)NN	0	0	0	0
CCOc1cc(/C=C2\C(=N)N3N=C(S(=O)(=O)CC)SC3=NC2=O)ccc1OC(=O)c1ccco1	0	0	0	0
Cc1cccc(NC(=O)c2ccc(OCC3CCCO3)cc2)c1C (stereo not given)	0	0	0	0
Cc1ccc2nc(-c3ccc(F)cc3)c(Cc3ccccc3C(F)(F)F)n2c1	21.8	0	0	0
COc1ccc(S(=O)(=O)n2cccc2)cc1	23.1	0	0	0
O=C(O)C1Nc2c(O)cc(Cl)c([N+](=O)[O-])c2C2C=CCC12 (stereo not given)	92.5	0	71.8	63.4
O=C(CN1CCC(NC(=O)NC2CCCC2)CC1)Nc1ccc2c(c1)OCCO2	0	0	0	0
CC(C)Cc1cc(C(=O)Nc2ccc(F)cc2F)no1	24.2	0	0	0
CCn1c(SCC(=O)N2CCCc3ccccc32)nnc1-c1cccs1	21	0	0	0
CSc1ccc(Cl)c(C(=O)OCC(=O)NCC(C)C)c1	0	0	0	0
O=S(=O)(c1ccc(Br)cc1Cl)N1CCN(CCO)CC1	0	0	0	0

High-throughput results deposited in PubChem BioAssay by The Scripps Research Institute Molecular Screening Center.
